Series [1] in a line: Solubility of the compound in water. The class given is physicochemical. The following applies: buffer.
For a further series, the system named is SW480. Nature of the series: Growth inhibition of human SW480 cells assessed as viable cells after 3 days using resazurin by […] assay. The class given is functional, cell-based. As to conditions: SW480, 72 h. The procedure, abridged:
(§1)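 Cells grown in RPMI 1640 + 10% FBS + penicillin/streptomycin, trypsinized and seeded at 2 × 10³ cells/well. Compound added 24 h later as a concentration curve starting at 10 μg/mL with nine further 2-fold dilutions. After 3 days of exposure, viability was read with CellTiter-Blue (resazurin to resorufin). IC50 is the average of three separate experiments.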

The test system of a further series is HCT-116. Briefly: Growth inhibition of human HCT116 cells assessed as viable cells after 3 days using resazurin by […] assay. The class given is functional, cell-based. As to conditions: HCT-116, 72 h. The procedure, abridged:
as §1

Series [2] is described as follows: Ratio of IC50 for human HCT116 cells to IC50 for […]/TCF4 pathway expressed in HCT116 cells. The series is classed as cell-based. The following applies: HCT-116.
The next series addresses TCF4/beta-catenin (Homo sapiens, UniProt P35222+Q9NQB0). Briefly: Inhibition of beta-catenin/TCF4 pathway expressed in HCT116 cells containing delta45S mutant after 24 hrs by luciferase reporter gene assay. The class given is cell-based. As to conditions: hct-116. The procedure, abridged:
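HCT116 cells at 1 × 10⁴/well, cotransfected with 50 ng TOP-FLASH reporter (Tcf4 binding sites) and 50 ng pTK-β-gal as internal control. At 4 h post-transfection, fresh medium with compound at various concentrations was added. Firefly luciferase was read 24 h after compound addition, normalized to β-galactosidase and expressed as a percentage of control luciferase activity.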

The structures appear in SMILES notation.

Sequence of TCF4/beta-catenin (P35222 2-781 limits assumed, stated change not applied): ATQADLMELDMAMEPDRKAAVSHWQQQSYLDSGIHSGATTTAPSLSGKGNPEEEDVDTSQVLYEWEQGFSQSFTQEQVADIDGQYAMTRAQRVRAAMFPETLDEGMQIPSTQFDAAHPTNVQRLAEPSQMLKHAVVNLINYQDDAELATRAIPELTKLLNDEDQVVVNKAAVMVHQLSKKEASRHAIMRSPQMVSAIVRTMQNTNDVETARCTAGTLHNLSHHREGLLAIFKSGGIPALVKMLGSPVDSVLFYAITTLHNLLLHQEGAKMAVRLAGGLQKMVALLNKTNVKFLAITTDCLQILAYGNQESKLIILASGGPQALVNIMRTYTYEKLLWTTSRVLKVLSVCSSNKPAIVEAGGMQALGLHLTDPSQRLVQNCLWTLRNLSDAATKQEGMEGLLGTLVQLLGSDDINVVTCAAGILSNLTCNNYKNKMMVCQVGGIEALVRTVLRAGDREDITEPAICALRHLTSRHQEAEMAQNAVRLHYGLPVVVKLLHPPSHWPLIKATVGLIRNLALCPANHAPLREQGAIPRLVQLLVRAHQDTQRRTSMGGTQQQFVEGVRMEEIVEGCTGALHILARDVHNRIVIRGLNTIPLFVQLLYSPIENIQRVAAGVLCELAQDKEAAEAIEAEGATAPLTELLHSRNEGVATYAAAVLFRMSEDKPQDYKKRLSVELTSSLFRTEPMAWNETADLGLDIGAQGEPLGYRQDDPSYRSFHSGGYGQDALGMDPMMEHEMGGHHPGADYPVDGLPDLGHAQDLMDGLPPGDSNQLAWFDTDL
Sequence of TCF4/beta-catenin (Q9NQB0 whole entry, stated change not applied): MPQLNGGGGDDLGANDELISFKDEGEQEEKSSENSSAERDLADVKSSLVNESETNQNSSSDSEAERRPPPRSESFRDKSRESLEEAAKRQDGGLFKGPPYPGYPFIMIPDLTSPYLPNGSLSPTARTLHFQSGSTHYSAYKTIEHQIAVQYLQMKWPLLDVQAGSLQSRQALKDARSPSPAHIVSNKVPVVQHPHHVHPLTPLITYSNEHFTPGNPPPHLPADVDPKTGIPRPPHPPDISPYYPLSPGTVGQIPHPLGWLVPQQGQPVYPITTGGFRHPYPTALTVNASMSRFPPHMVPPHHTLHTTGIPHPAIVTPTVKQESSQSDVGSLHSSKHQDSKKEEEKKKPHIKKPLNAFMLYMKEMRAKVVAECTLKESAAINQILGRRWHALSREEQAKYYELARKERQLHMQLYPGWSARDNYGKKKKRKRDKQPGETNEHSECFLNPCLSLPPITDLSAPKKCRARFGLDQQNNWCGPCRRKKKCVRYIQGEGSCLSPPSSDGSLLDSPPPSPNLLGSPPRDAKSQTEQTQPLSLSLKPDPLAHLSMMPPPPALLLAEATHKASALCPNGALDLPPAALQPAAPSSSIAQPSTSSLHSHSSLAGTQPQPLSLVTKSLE

For `CCCNc1nc(NCc2ccc(C(=O)Nc3ccc(F)cc3)cc2)c2cc(C)ccc2n1`, in series [1], the solubility entry is recorded as “soluble”. Moreover, the IC50 in the series on SW480 stood at 1300 nM; in the series with HCT-116, 1200 nM.
As for `CCNc1nc(NCc2ccc(NC(=O)c3ccc(F)cc3)cc2)c2ccccc2n1`, the Ratio IC50 in series [2] came to 2. Also, the results for the IC50 in the series on SW480, with HCT-116 and against TCF4/beta-catenin were 2300 nM, 1400 nM and 3000 nM, respectively.

For the origin of these results see ChEMBL document CHEMBL2016466, “Design, synthesis, and biological evaluation of new diaminoquinazolines as β-catenin/Tcf4 pathway inhibitors” (J Med Chem, 2012).
